Our source for the Activity and IC50 values is ChEMBL document CHEMBL3425488, “Novel histone deacetylase inhibitors induce growth arrest, apoptosis, and differentiation in sarcoma cancer stem cells” (J Med Chem, 2015).

In experiment [1] the test system is A204. In words: Induction of apoptosis in human A204 cells at 1 to 2 uM after 48 hrs by Hoechst 33258 staining-based fluorescence microscopic analysis. Format: functional, cell-based. Summed up: (§1)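 Dissociated sarcospheres seeded on glass coverslips in complete IMDM and exposed to 0.5, 1 and 2 μM for 48 h; untreated cells as negative control. Fixed in methanol/acetic acid (3:1), then stained with 2.25 μg/mL Hoechst 33258 for 10 min at rt in the dark. Apoptotic-body nuclei counted over at least five fields (20× objective) and reported as percentage of cells.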

Experiment [2] deals with Histone deacetylase 9 (Homo sapiens, UniProt Q9UKV0). In words: Inhibition of recombinant HDAC9 (unknown origin) by homogeneous fluorescence release assay. Summed up:
(§2)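 Isoform enzyme assay run in 10-dose IC50 mode. Compounds were serially diluted 3-fold starting from 50 μM solutions.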

In experiment [3] the test system is SK-ES1. In words: Antiproliferative activity against human SK-ES-1 cells after 24 to 72 hrs by […] dye exclusion assay. Format: functional, cell-based. A digest of the protocol: (§3)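 Sarcosphere-derived CSCs, dissociated to single cells, plated at 50000/well in complete IMDM for adhesion. After 24 h, exposed to 0.5, 1 and 2 μM. Viable cells counted by dye exclusion at 24, 48 and 72 h. Growth inhibition is expressed relative to DMSO-treated controls. Three experiments in duplicate.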
On the technique in general: Tetrazolium assays rely on reduction of a dye to a coloured formazan, in cell work by metabolically active cells.

Experiment [4] has as its system A204. In words: Cytotoxicity against human A204 cells assessed as cell viability after 72 hrs by MTT assay. Format: functional, cell-based. A digest of the protocol: (§4)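 Sarcosphere-derived CSC cultures exposed 72 h to concentrations from 100 μM down to 0.1 μM. Viability compared with DMSO-only treated cells. IC50 calculated by linear regression.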
Experiment [5] has as its system A204. In words: Antiproliferative activity against human A204 cells after 24 to 72 hrs by […] dye exclusion assay. Format: functional, cell-based. Summed up: as §3
In experiment [6] the target is T1, Histone deacetylase 7 (Homo sapiens, UniProt Q8WUI4).
T1 sequence (Q8WUI4 whole entry): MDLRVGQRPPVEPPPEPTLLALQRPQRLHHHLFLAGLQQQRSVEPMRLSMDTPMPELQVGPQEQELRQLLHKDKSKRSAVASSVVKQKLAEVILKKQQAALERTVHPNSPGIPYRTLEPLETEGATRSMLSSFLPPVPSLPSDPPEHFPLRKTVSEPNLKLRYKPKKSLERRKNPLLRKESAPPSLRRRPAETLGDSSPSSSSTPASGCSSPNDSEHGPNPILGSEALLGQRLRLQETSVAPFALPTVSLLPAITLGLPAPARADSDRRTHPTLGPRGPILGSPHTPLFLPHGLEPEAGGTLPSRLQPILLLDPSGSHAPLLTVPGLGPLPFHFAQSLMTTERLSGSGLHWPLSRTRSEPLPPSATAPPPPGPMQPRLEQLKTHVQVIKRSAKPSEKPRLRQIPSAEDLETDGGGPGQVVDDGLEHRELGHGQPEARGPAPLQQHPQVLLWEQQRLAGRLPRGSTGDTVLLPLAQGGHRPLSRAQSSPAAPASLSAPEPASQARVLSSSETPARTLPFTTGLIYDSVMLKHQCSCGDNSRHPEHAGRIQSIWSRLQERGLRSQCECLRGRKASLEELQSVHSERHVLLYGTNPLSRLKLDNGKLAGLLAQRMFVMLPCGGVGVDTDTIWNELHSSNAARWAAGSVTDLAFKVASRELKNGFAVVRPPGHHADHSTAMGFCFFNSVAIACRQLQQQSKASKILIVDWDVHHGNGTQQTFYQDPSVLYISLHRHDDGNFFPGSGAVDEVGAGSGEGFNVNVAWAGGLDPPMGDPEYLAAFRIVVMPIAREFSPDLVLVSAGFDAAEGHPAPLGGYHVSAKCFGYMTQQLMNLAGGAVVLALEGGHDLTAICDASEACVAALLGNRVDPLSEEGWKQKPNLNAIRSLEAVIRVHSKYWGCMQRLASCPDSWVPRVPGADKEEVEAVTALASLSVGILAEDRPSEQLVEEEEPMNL
In words: Inhibition of recombinant HDAC7 (unknown origin) by homogeneous fluorescence release assay. Summed up:
as §2

Experiment [7] has as its system A673. In words: Antiproliferative activity against human A673 cells after 24 to 72 hrs by […] dye exclusion assay. Format: functional, cell-based. A digest of the protocol:
as §3

The subject of experiment [8] is MG-63. In words: Induction of apoptosis in human MG63 cells at 0.5 to 2 uM after 48 hrs by Alexa Fluor 488 Annexin V/propidium iodide staining-based flow cytometric analysis. Format: functional, cell-based.
In experiment [9] the test system is A673. In words: Cytotoxicity against human A673 cells assessed as cell viability after 72 hrs by MTT assay. Format: functional, cell-based. A digest of the protocol: as §4
The target of experiment [10] is Histone deacetylase 4 (Homo sapiens, UniProt P56524). In words: Inhibition of recombinant HDAC4 (unknown origin) by homogeneous fluorescence release assay. A digest of the protocol:
as §2

Experiment [11] deals with MG-63. In words: Antiproliferative activity against human MG63 cells after 24 to 72 hrs by […] dye exclusion assay. Format: functional, cell-based. A digest of the protocol:
as §3

Experiment [12] deals with MG-63. In words: Cytotoxicity against human MG63 cells assessed as cell viability after 72 hrs by MTT assay. Format: functional, cell-based. Summed up: as §4
Experiment [13] concerns HOS. In words: Induction of apoptosis in HOS cells at 1 to 2 uM after 48 hrs by Hoechst 33258 staining-based fluorescence microscopic analysis. Format: functional, cell-based. The conditions noted are these: Homo sapiens. Summed up:
as §1

Experiment [14] deals with MG-63. In words: Induction of apoptosis in human MG63 cells assessed as formation of apoptotic bodies after 48 hrs by Hoechst 33258 staining-based fluorescence microscopic analysis. Format: functional, cell-based. Summed up:
as §1

Activity calls are given as the source filed them. The calls are words filed in the database; no cut-off is given here. Bounds are passed on as bounds.

Sequence of Histone deacetylase 4 (P56524 whole entry): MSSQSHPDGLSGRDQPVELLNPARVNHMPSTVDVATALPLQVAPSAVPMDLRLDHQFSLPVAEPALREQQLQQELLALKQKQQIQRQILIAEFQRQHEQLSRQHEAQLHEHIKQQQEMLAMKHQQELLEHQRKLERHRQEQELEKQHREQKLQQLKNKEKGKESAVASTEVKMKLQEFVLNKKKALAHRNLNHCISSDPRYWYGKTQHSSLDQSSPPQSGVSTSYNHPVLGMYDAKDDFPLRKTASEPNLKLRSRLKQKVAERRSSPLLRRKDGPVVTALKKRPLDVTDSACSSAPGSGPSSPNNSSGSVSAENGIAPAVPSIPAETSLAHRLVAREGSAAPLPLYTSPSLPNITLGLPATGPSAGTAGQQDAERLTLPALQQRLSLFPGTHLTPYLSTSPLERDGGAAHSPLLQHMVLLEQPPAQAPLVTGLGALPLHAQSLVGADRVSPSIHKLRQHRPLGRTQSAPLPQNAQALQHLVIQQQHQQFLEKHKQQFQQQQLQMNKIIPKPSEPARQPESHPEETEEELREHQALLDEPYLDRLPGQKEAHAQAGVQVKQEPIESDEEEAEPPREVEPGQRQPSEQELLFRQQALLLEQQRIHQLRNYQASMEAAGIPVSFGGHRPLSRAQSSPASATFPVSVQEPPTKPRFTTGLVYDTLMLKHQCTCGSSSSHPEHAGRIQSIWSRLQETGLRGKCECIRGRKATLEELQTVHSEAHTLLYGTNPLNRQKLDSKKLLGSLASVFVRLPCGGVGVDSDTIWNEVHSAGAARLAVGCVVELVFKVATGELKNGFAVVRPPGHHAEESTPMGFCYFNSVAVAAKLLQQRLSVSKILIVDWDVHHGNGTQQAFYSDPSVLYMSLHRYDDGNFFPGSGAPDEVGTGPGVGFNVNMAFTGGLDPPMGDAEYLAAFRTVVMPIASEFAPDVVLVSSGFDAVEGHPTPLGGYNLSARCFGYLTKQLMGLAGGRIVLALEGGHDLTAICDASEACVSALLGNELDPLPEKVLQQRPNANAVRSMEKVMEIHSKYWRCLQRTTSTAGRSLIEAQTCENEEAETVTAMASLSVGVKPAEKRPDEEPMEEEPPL
Sequence of Histone deacetylase 9 (Q9UKV0 whole entry, canonical isoform): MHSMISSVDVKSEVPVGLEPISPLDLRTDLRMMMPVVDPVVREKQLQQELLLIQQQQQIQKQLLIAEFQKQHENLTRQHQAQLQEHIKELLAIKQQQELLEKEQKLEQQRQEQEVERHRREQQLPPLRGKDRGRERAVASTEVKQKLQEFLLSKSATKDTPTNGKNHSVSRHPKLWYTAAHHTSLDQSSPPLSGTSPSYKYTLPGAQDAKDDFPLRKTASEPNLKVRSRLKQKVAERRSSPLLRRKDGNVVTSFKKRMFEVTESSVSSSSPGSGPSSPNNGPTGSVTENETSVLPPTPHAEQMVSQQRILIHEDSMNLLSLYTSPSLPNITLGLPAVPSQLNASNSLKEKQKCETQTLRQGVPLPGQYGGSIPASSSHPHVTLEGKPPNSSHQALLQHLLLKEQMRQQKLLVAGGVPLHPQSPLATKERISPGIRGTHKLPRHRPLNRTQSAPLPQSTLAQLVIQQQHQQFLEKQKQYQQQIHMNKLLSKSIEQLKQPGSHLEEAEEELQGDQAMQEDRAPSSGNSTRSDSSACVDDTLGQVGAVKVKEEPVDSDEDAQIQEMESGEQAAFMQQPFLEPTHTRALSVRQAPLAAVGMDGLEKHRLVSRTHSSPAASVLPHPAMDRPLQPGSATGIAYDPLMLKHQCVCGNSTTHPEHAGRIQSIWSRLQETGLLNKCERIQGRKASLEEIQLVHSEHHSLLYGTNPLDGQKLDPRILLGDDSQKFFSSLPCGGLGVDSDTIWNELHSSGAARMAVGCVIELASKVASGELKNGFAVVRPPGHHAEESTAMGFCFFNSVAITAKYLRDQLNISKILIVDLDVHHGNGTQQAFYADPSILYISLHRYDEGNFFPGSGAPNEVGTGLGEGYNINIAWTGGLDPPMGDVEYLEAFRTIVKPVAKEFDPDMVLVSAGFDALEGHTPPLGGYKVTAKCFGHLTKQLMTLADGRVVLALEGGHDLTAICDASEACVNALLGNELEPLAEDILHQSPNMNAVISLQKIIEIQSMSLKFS

Consider `O=C(CCCCSc1nc(-c2ccc(-c3ccccc3)cc2)cc(=O)[nH]1)NO`, for which the result in [1], in experiment [8] and in experiment [13] was Active. The 50% inhibitory concentration (IC50) in experiment [2], in experiment [6] and in experiment [10] was greater than 50 µM throughout. In addition, the Activity result in [3], in experiment [4], in [5], in [7], in experiment [9] and in experiment [11] was “Dose-dependent effect” throughout. The Activity entry in experiment [12] and in experiment [14] was “Dose-dependent effect” in each case.
In the case of `O=C(/C=C/c1ccc(NC(=O)C(Cc2ccccc2)c2ccccc2)cn1)NO` (stereo not drawn), the result in experiment [1] was inactive. Further, the results for the IC50 in experiment [2], in experiment [6] and in experiment [10] were 10.6 µM, 8.77 µM and 11.7 µM, respectively. Also, the Activity result in experiment [3], in experiment [4], in experiment [5], in experiment [7], in [9] and in experiment [11] was “Dose-dependent effect” throughout. For the same compound, the Activity entry in [12] and in experiment [14] was “Dose-dependent effect” each time. In addition, the outcome in [8] and in [13] was Active.
